In the library only some 3.8% were active in any assay of this set; here they are far more common.
KCNK3 block: human KCNK3 channel inhibition, primary screen | O14649 | CHO-KCNK3 thallium flux, FluxOR fluorescence; active compounds read low | B-score at 10 µM | hit rate 0.84% among 340,000;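 active = B-score under library mean minus 4 SD, starting fluorescence ratio at most library mean plus 5 SD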;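 note: more negative B-score means stronger inhibition of thallium flux through KCNK3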
hERG protect: hERG (human) protection from proarrhythmic block | hit rate 0.51% among 310,000 | AID 1511 | Q12809 | activation (rescue from dofetilide block), less the hit threshold, % at 10 µM | CHO-hERG, FluxOR thallium flux, dofetilide IC70 present;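 active = activation above the mean of controls blocked by dofetilide plus 5 SD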;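 note: thallium influx through hERG after potassium depolarization seen as dye fluorescence rise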
KCNQ1 inh: human KCNQ1 channel inhibition; P51787; CHO-K1 KCNQ1, FluxOR thallium flux fluorescence; active compounds read high; B-score at 10 µM; hit rate 1.3% among 310,000; AID 2642;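 active = compounds whose thallium flux B-score, printed positive for inhibition, exceeds three library SD while starting fluorescence stays within three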;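 note: channel opened by potassium depolarization with thallium stimulus after 20 min compound exposure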
KCNQ1 act: potentiators or activators of human KCNQ1 potassium channel; P51787; B-score at 10 µM; CHO-K1 KCNQ1, thallium flux FluxOR fluorescence; active compounds read high; hit rate 0.35% among 310,000;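 active = fluorescence ratio B-score, a plate-corrected score, at least three library SD, with initial intensity B-score within 5 SD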
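Assay system: CHO-K1 cells stably expressing KCNQ1. Medium: assay buffer for compound exposure, DMSO matched across wells. Timing: 37 °C overnight plating, 90-min dark dye load, 20-min compound pretreatment. Signal: kinetic FluxOR fluorescence, 10 s baseline plus 110 s post-stimulus.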
Kir21 inh: Kir2.1 (mouse) channel inhibition; hit rate 0.85% among 310,000; HEK293-Kir2.1, FluxOR thallium flux fluorescence; active compounds read low; B-score at 10 µM; P35561;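 active = fluorescence ratio B-score at or below minus 3 SD of library scores, with starting-brightness B-score within 2 SD, cut at about -4.2 in these data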;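 note: channel flux triggered by added potassium and thallium sulfate stimulus; B-score of peak minus minimum fluorescence over baseline after thallium stimulus; more negative B-score means stronger Kir2.1 block with less thallium influx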
Target sequence (P35561 whole entry, looked up): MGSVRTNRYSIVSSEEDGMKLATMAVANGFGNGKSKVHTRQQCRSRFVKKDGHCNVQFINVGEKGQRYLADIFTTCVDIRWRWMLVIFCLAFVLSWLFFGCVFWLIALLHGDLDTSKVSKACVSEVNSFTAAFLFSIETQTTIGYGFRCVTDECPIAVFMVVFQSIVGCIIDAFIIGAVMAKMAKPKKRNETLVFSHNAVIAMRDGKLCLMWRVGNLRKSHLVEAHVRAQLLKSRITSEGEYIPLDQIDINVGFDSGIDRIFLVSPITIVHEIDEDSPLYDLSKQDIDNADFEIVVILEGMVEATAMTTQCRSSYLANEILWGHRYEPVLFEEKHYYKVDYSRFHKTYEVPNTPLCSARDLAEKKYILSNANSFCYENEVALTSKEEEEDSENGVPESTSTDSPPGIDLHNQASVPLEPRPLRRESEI
KCNK9 inh: blocks the human KCNK9 two-pore domain potassium channel. AID 488922. HEK293 KCNK9, FluxOR thallium flux fluorescence; active compounds read low. B-score at 10 µM. hit rate 1.2% among 310,000. Q9NPC2;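 active = ratio B-score over 3 SD below the library mean, with starting fluorescence within 5 SD of its mean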;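 note: negative B-score means less thallium flux so channel inhibition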
Starred values were filed as active, the others as inactive; i = inactive; · = no result given.

SMILES | KCNK3 block | hERG protect | KCNQ1 inh | KCNQ1 act | Kir21 inh | KCNK9 inh
O=C(Nc1cccnc1)c1cc(-c2cccc(Cl)c2)on1 | i | -2 | i | i | -1.4 | i
CCOc1ccc(S(=O)(=O)NNC(=S)Nc2ccc(Br)cc2)cc1 | i | -7 | i | i | 3.5 | i
COc1ccc(NC(=O)COC(=O)CNC(=O)C2CCCCC2)cc1OC | i | · | · | · | · | ·
CC(C)c1ccc(-c2nnc(SCC(=O)NC3CC3)n2C)cc1 | i | -5 | i | i | 0 | i
CC(C(=O)N1CCCC1)N1CCN(c2ccccc2O)CC1 (stereo not drawn) | i | 11* | i | i | 2.6 | i
CSc1ccccc1NC(=S)N/N=C/c1cccn1Cc1ccc(F)cc1 | i | -1 | i | i | -2.7 | -7.9*
COc1ccc(NC(=O)C(=O)NNC(=O)C(C)Oc2ccc(Cl)cc2Cl)cc1 (stereo not drawn) | i | 35* | i | 108* | -0.25 | i
COc1ccc(C)cc1NC(=O)CSc1nnc(COc2ccccc2)n1Cc1ccco1 | i | -15 | i | i | 0.26 | i
Cc1cccc(NC(=O)C(=O)NCC2CCCN2S(=O)(=O)c2ccccc2)c1 (stereo not drawn) | i | -21 | i | i | 0.24 | i
COC(=O)c1c(C)nc(C)c(C(=O)OC)c1-c1cccs1 | i | 8.1* | i | i | -0.7 | i
CCOC(=O)c1c(C(C)(C)C)oc2ccc(OCC#N)cc12 | i | -7 | 6* | i | 0.48 | i
COc1ccccc1/C=N/N1C(=O)c2cccc3cccc(c23)C1=O | i | 7.2* | i | i | 1.2 | i
NC(=O)CC(NC(=O)c1ccccc1)c1ccc(NC2CCCCCCC2)c([N+](=O)[O-])c1 (stereo not drawn) | i | -3 | i | i | -0.25 | i
Cc1ccc2nc(Br)c3c(c2c1)OC(CBr)C3 (stereo not drawn) | i | -12 | i | i | 0.59 | i
CC(C)n1c(O)c(N=NC(=O)C2COc3ccccc3O2)c2ccccc21 (stereo not drawn) | i | 23* | i | i | 0.01 | i
COc1ccc(NC(=O)COC(=O)CCC(=O)c2cccs2)cc1OC | i | · | · | · | · | ·
CC(=O)c1c(-c2ccccc2)c2cc([N+](=O)[O-])ccc2[nH]c1=O | i | -4 | i | 8* | 0.73 | i
O=C(CCSc1ccccc1)Nc1nccs1 | i | -5 | i | i | 1.2 | i
CC(=O)Nc1ccc(NC(=O)c2c(C)nn(Cc3ccccc3Cl)c2C)cc1 | i | -6 | i | i | 0.68 | i
O=C1Nc2ccccc2C(=O)C1(Cl)Cc1ccccc1 (stereo not drawn) | i | -4 | i | i | -5.2* | i
CC(CC(=O)OCC(=O)Nc1ccc2[nH]c(=O)[nH]c2c1)c1ccccc1 (stereo not drawn) | i | · | · | · | · | ·
Cc1cc(Cl)c(OCCOCCN2CCCC(C)C2)c(Br)c1 (stereo not drawn) | i | -24 | i | i | -4.3* | i
O=C(NCC(=O)N1CCC2(CC1)NCCc1[nH]cnc12)c1ccc2ccccc2c1 | i | -9 | i | i | -0.61 | i
CC(C)CC(O)(c1ccccc1)C(CN1CCOCC1)c1ccccc1 (stereo not drawn) | i | -6 | i | i | 0.93 | i
CC(C)(C)OC(=O)C[C@@H]1C/C=C\C[C@H](CC(=O)N(CCO)Cc2ccccc2)C(=O)NCCOC1=O | i | · | · | · | · | ·
SMILES | KCNK3 block | hERG protect | KCNQ1 inh | KCNQ1 act | Kir21 inh | KCNK9 inh
COc1ccc(NC(=S)N(CCCN2CCOCC2)C(C)c2cc3cccc(OC)c3o2)cc1 (stereo not drawn) | i | -14 | i | i | 0.75 | i
Cc1ccc(CNCC(O)(c2ccc(F)cc2)c2ccc(F)cc2)cc1 | i | -16 | i | i | -4.1 | i
Cc1c(C(=O)OCC(=O)N(C)CC(=O)Nc2ccc(F)cc2)oc2ccccc12 | i | · | · | · | · | ·
Cc1ccc(S(=O)(=O)Nc2c(C)[nH]c(=O)[nH]c2=O)cc1C | i | 5.0* | i | i | -0.29 | i
CCN(Cc1ccccc1)C(c1ccc(C)cc1)c1nnnn1C(C)(C)C (stereo not drawn) | i | -6 | i | i | -1.5 | -7.8*
O=C(NCc1ccccc1)c1onc(CSc2ccc(F)cc2)c1C(=O)NCCCN1CCOCC1 | i | -15 | i | 14* | -0.98 | i
COc1cccc(CNC(=O)CCS(=O)(=O)c2cccc3nsnc23)c1 | i | -3 | i | i | -0.46 | i
O=S(=O)(c1ccc(Cl)cc1)N1CCCc2ccccc21 | i | -7 | i | i | -4.6* | i
CC(=O)C1=C(O)C(=O)N(c2cccc(Br)c2)C1c1ccccc1Cl (stereo not drawn) | i | -7 | i | i | 0.83 | i
C=CCn1c(=O)/c(=C/c2ccsc2)s/c1=C(\C#N)C(=O)NCCN1CCOCC1 | i | · | · | · | · | ·
CC(=O)c1ccc(-c2cccc(-c3nc4ccccn4c3NC3CCCCC3)c2)cc1 | i | -6 | i | i | 0 | -7.7*
CC1CCN(c2ccccc2NC(=S)NC(=O)c2cccs2)CC1 | i | -2 | i | 14* | -0.02 | i
CN1/C(=C\C=O)C(C)(C)c2ccccc21 | i | -3 | i | i | -0.14 | i
Cc1ccc(NC(=O)C(c2ccccc2)c2ccccc2)c(O)c1 | i | -13 | i | i | -1.4 | -7.8*
O=C(COc1ccccc1Cl)NC(=S)Nc1ccccc1N1CCCC1 | i | 8.5* | i | 7* | -0.6 | -13*
Cc1cccc(C(=O)NC(=S)NNC(=O)COc2c(C)cccc2C)c1 | i | 17* | i | 13* | 1.1 | i
O=C(CNC(=O)c1ccccc1)NCc1ccc(Cl)cc1 | i | 28* | i | 18* | 0.06 | i
CN(C(=O)c1cccc(NC(=O)Cc2ccc(NC(=O)C3CCCN(C(=O)C4CC4)C3)cc2)c1)C1CCCCC1 (stereo not drawn) | i | · | · | · | · | ·
CCN(c1ccccc1)S(=O)(=O)c1ccc(Cl)nc1 | i | -13 | i | i | -4.3* | i
OC(CNC1CCCCC1)COCCOc1ccc(Br)cc1 (stereo not drawn) | i | -11 | i | i | -4.3* | i
COc1cc(CNCc2cccs2)ccc1OCc1ccccc1 | i | -10 | i | i | -3 | i
CCCn1c(SCC(=O)c2c(C)[nH]c(C)c2C(=O)OCC)nc2ccccc21 | i | -16 | i | i | -4.3* | i
CN(C(=O)COC(=O)c1nc(Cl)ccc1Cl)c1ccccc1 | i | -11 | i | i | 1.1 | i

Screening data: PubChem BioAssay, Johns Hopkins Ion Channel Center
